Test results: ChEMBL document CHEMBL1141202, “Novel CCR1 antagonists with oral activity in the mouse collagen induced arthritis” (Bioorg Med Chem Lett, 2005)

Experiments:
[1] = target: T1, C-C chemokine receptor type 1 (Homo sapiens, UniProt P32246); test: Antagonistic activity at human CCR1 in CHO-K1 cells; assay type: functional, cell-based
T1 sequence (P32246 whole entry): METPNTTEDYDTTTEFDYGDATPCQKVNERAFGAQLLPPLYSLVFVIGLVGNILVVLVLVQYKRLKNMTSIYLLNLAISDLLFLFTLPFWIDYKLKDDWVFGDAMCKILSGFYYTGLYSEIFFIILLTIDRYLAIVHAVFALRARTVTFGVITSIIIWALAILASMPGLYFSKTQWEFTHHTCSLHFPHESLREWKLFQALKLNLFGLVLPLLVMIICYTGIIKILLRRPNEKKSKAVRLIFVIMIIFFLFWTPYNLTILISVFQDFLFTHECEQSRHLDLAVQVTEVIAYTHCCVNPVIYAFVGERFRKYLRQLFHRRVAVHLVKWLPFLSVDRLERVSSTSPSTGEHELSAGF
How it was run: (§1)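 CHO-K1 cells stably transfected with human, mouse or rat CCR1; membranes used in a scintillation proximity assay with radiolabelled MIP-1α as ligand.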

[2] = target: T2, C-C chemokine receptor type 1 (Mus musculus, UniProt P51675); test: Antagonistic activity at mouse CCR1 in CHO-K1 cells; assay type: functional, cell-based; how it was run: as §1
T2 sequence (P51675 whole entry): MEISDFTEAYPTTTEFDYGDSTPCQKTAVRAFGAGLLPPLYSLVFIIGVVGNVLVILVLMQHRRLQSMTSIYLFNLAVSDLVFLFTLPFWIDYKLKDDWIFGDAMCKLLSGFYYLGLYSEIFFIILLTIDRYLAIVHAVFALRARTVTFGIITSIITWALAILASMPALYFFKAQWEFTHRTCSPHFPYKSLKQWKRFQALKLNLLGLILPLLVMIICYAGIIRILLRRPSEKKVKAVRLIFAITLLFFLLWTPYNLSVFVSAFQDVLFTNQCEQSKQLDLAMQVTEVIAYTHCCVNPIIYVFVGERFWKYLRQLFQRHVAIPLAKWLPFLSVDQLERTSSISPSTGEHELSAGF

[3] = target: T1, C-C chemokine receptor type 1; test: Antagonistic activity at human CCR1 by inhibition of MIP-1alpha induced calcium mobilization in THP1 cells; assay type: functional, cell-based, THP-1
How it was run: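 THP-1 cells with native CCR1 expression; preincubated with antagonist 30 min at RT, then stimulated with 3 nM MIP-1α; calcium response read as fluo-4 fluorescence.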

[4] = Oral bioavailability in rat; assay type: ADME, organism-based; details: in vivo
Rattus norvegicus = organism: Rattus norvegicus; test: Maximum concentration in rat; assay type: ADME, organism-based; details: in vivo
[5] = Half life in rat; assay type: ADME, organism-based; details: in vivo
[6] = AUC in rat; assay type: ADME, organism-based; details: plasma
[7] = target: C-C chemokine receptor type 5 (Mus musculus, UniProt P51682); test: Inhibition of mouse CCR5
[8] = target: C-C chemokine receptor type 6 (Homo sapiens, UniProt P51684); test: Inhibition of human CCR6
[9] = target: 5-hydroxytryptamine receptor 1A (Homo sapiens, UniProt P08908); test: Inhibition of human 5HT1A receptor
[10] = target: 5-hydroxytryptamine receptor 1B (Homo sapiens, UniProt P28222); test: Inhibition of human 5HT1B receptor
[11] = target: 5-hydroxytryptamine receptor 2A (Homo sapiens, UniProt P28223); test: Inhibition of human 5HT2A receptor
[12] = target: C-C chemokine receptor type 2 (Homo sapiens, UniProt P41597); test: Inhibition of human CCR2b
[13] = target: C-C chemokine receptor type 3 (Homo sapiens, UniProt P51677); test: Inhibition of human CCR3
[14] = target: 5-hydroxytryptamine receptor 2B (Homo sapiens, UniProt P41595); test: Inhibition of human 5HT2B receptor
[15] = target: 5-hydroxytryptamine receptor 2C (Homo sapiens, UniProt P28335); test: Inhibition of human 5HT2C receptor
[16] = target: Serotonin 3 (5-HT3) receptor; test: Inhibition of human 5HT3 receptor; assay type: protein-complex assay
[17] = target: 5-hydroxytryptamine receptor 6 (Homo sapiens, UniProt P50406); test: Inhibition of human 5HT6 receptor
[18] = target: 5-hydroxytryptamine receptor 7 (Homo sapiens, UniProt P34969); test: Inhibition of human 5HT7 receptor
[19] = target: Muscarinic acetylcholine receptor M1 (Homo sapiens, UniProt P11229); test: Inhibition of human muscarinic receptor M1
[20] = target: Muscarinic acetylcholine receptor M2 (Homo sapiens, UniProt P08172); test: Inhibition of human muscarinic receptor M2
[21] = target: Muscarinic acetylcholine receptor M3 (Homo sapiens, UniProt P20309); test: Inhibition of human muscarinic receptor M3
[22] = target: Muscarinic acetylcholine receptor M4 (Homo sapiens, UniProt P08173); test: Inhibition of human muscarinic receptor M4
[23] = target: Muscarinic acetylcholine receptor M5 (Homo sapiens, UniProt P08912); test: Inhibition of human muscarinic receptor M5
D(1A) dopamine receptor = D(1A) dopamine receptor (Homo sapiens, UniProt P21728); test: Inhibition of human dopamine receptor D1
D(2) dopamine receptor = D(2) dopamine receptor (Homo sapiens, UniProt P14416); test: Inhibition of human dopamine receptor D2
D(3) dopamine receptor = D(3) dopamine receptor (Homo sapiens, UniProt P35462); test: Inhibition of human dopamine receptor D3
D(4) dopamine receptor = D(4) dopamine receptor (Homo sapiens, UniProt P21917); test: Inhibition of human dopamine receptor D4.4
[24] = target: Adrenergic receptor alpha-1 (Homo sapiens, UniProt P35348+P25100+P35368); test: Inhibition of human adrenergic alpha-1 receptor; assay type: protein assay
[25] = target: Alpha-2A adrenergic receptor (Homo sapiens, UniProt P08913); test: Inhibition of human adrenergic alpha-2A receptor
[26] = target: Alpha-2B adrenergic receptor (Homo sapiens, UniProt P18089); test: Inhibition of human adrenergic alpha-2B receptor
[27] = target: Alpha-2C adrenergic receptor (Homo sapiens, UniProt P18825); test: Inhibition of human adrenergic alpha-2C receptor
[28] = target: Beta-1 adrenergic receptor (Homo sapiens, UniProt P08588); test: Inhibition of human adrenergic beta-1 receptor
[29] = target: Beta-2 adrenergic receptor (Homo sapiens, UniProt P07550); test: Inhibition of human adrenergic beta-2 receptor
Mu-type opioid receptor = Mu-type opioid receptor (Homo sapiens, UniProt P35372); test: Inhibition of human mu opioid receptor
[30] = target: Kappa-type opioid receptor (Homo sapiens, UniProt P41145); test: Inhibition of human kappa opioid receptor
[31] = target: Delta-type opioid receptor (Homo sapiens, UniProt P41143); test: Inhibition of human delta opioid receptor

5-hydroxytryptamine receptor 1A, sequence (P08908 whole entry): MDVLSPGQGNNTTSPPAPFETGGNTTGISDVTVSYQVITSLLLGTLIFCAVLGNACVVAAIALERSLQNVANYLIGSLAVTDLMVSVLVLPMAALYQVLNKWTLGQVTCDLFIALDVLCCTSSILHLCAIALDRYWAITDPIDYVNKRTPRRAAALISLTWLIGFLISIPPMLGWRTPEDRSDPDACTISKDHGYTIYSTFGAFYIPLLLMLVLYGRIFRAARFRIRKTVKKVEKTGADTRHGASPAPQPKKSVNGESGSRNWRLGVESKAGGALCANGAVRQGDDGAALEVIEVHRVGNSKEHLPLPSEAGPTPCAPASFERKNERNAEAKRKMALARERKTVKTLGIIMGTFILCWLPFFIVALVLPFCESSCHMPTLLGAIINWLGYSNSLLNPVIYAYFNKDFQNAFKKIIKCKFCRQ
Muscarinic acetylcholine receptor M5, sequence (P08912 whole entry): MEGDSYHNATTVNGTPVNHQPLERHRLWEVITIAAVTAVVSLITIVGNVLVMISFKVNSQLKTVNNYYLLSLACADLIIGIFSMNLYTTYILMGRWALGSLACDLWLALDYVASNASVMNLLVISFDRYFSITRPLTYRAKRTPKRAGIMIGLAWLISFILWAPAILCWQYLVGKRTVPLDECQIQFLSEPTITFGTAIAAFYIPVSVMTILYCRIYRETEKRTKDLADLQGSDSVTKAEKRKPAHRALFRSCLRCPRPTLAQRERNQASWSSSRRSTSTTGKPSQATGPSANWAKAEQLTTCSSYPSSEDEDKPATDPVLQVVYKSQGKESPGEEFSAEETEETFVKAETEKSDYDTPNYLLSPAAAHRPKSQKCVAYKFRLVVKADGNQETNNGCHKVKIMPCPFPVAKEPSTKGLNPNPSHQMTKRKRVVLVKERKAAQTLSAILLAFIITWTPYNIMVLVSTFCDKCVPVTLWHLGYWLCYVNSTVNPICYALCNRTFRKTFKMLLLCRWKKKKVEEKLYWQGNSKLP
Alpha-2A adrenergic receptor, sequence (P08913 whole entry): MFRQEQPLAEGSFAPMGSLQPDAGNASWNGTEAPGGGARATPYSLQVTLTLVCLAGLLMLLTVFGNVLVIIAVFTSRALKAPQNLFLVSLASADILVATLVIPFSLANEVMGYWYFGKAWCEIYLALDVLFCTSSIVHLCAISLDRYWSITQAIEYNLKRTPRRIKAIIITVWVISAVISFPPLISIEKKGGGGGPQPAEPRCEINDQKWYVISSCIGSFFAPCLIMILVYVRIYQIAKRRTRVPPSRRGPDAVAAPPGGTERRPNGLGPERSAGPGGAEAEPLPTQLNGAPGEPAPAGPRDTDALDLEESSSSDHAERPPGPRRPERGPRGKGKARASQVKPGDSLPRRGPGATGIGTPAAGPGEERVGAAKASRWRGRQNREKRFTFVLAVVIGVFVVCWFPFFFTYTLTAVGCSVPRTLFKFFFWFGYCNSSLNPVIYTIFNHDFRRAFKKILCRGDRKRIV
5-hydroxytryptamine receptor 2B, sequence (P41595 whole entry): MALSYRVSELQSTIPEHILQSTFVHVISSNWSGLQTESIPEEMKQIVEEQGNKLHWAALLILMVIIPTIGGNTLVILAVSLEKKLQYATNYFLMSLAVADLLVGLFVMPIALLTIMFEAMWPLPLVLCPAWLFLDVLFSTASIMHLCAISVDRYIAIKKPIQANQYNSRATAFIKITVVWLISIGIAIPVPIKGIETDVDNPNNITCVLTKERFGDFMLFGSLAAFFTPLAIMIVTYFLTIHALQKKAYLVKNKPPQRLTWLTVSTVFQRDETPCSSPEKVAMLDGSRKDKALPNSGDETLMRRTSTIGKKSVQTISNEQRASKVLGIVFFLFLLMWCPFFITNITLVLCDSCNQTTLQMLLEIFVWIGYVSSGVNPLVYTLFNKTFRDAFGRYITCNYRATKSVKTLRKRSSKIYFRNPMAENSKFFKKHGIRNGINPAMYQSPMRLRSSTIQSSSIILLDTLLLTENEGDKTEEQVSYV
5-hydroxytryptamine receptor 7, sequence (P34969 whole entry): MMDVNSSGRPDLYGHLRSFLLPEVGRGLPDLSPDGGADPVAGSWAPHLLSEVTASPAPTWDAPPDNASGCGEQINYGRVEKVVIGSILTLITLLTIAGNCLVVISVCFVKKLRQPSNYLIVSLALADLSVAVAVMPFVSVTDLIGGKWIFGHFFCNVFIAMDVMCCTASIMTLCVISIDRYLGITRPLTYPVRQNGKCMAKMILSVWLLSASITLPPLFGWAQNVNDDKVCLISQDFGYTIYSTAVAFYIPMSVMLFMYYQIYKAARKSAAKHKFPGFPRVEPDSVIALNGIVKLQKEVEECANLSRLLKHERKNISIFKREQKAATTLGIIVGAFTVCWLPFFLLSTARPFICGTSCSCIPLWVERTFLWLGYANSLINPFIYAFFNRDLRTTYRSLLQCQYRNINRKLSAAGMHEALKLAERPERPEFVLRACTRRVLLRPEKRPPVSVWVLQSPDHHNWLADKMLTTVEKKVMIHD
5-hydroxytryptamine receptor 2A, sequence (P28223 whole entry): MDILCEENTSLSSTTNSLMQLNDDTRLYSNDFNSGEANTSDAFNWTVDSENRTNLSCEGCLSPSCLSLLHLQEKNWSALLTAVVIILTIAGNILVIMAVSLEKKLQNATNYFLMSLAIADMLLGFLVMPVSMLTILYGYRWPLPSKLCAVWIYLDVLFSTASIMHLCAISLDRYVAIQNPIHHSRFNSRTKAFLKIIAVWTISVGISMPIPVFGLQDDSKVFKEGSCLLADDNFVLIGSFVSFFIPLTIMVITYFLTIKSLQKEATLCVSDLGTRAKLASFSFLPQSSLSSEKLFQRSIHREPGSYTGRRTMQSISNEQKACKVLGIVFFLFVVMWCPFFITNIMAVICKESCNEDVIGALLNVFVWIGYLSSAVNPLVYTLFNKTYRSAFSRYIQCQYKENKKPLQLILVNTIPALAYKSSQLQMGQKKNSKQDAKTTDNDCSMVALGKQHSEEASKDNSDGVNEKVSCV
Alpha-2B adrenergic receptor, sequence (P18089 whole entry): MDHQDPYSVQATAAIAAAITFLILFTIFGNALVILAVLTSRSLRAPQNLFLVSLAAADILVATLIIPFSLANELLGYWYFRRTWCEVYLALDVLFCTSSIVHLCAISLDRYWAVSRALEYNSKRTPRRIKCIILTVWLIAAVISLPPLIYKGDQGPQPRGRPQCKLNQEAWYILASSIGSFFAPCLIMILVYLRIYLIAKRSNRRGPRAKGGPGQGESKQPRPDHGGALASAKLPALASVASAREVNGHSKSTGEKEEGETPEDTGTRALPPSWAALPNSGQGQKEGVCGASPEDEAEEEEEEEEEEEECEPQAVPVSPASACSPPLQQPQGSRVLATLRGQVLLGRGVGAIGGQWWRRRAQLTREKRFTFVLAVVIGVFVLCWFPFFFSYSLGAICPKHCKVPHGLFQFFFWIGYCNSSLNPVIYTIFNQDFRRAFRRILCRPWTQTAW
5-hydroxytryptamine receptor 6, sequence (P50406 whole entry): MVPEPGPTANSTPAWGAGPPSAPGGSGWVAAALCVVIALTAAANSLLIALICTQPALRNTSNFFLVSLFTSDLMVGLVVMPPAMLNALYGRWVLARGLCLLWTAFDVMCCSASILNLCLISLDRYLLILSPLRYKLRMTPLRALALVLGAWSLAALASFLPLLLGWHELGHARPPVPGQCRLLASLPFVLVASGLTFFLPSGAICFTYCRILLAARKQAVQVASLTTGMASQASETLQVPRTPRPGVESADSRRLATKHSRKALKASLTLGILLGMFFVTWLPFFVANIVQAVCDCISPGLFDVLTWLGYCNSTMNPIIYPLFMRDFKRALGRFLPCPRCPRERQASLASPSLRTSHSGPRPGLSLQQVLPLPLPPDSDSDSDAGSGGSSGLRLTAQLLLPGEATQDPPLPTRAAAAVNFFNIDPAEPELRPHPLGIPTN
D(2) dopamine receptor, sequence (P14416 whole entry): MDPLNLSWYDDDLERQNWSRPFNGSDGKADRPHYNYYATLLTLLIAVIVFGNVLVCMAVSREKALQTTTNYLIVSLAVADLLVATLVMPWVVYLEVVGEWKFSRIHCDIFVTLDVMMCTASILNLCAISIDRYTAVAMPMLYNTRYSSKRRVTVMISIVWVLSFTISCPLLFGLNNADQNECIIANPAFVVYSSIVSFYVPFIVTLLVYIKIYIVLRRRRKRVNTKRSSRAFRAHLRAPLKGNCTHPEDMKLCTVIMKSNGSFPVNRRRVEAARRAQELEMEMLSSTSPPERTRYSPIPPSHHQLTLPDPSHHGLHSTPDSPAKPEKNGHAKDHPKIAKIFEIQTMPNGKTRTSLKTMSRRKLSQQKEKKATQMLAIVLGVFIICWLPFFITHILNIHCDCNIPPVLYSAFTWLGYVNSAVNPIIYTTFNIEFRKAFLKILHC
Alpha-2C adrenergic receptor, sequence (P18825 whole entry): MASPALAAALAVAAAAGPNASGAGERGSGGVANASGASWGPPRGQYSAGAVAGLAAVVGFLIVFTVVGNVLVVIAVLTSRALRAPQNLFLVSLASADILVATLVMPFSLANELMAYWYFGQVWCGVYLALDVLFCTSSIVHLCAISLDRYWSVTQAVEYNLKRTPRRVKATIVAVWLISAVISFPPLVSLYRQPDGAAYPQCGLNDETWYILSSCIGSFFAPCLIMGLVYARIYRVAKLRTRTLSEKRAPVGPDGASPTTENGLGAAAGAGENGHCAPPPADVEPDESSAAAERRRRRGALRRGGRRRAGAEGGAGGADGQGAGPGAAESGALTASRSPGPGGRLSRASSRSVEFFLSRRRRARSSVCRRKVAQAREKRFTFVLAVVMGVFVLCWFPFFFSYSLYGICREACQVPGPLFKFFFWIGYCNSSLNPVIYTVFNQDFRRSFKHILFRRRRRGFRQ

`CC(=O)Nc1cc2ncccc2cc1/C=C/C(=O)N1CCN(Cc2ccc(F)cc2)C[C@H]1C` showed an IC50 [1] of 30 nM, an IC50 [2] of 1000 nM and an IC50 [3] of 20 nM.
`C[C@@H]1CN(Cc2ccc(F)cc2)CCN1C(=O)/C=C/c1ccc(Cl)cc1NC(N)=O` showed a bioavailability [4] of 90%, a Cmax (Rattus norvegicus) of 934 nM and a half-life [5] of 11 h. For the same compound, the AUC [6] was 487 ng·h/mL.
Work on `CC(=O)Nc1cc(Cl)ccc1/C=C/C(=O)N1CCCN(Cc2ccc(F)cc2)C[C@H]1C` yielded an IC50 [1] of 1600 nM.
In the case of `CC(=O)Nc1cc(Cl)ccc1/C=C/C(=O)N1CCN(Cc2ccc(F)cc2)C[C@H]1C`, the bioavailability [4] is reported as 95%, the Cmax (Rattus norvegicus) is reported as 850 nM and the half-life [5] is reported as 16.5 h. For the same compound, the AUC [6] was 784 ng·h/mL, the IC50 [7] was > 10000 nM and the IC50 [8] was > 100000 nM. For the same compound, the IC50 [9] was > 1000 nM, the IC50 [10] was > 1000 nM and the IC50 [11] was > 1000 nM. For the same compound, the IC50 [12] was > 10000 nM, the IC50 [13] was > 10000 nM and the IC50 [14] was > 1000 nM. The IC50 [15] was > 1000 nM, the IC50 [16] was > 1000 nM and the IC50 [17] was > 1000 nM. The IC50 [18] was > 1000 nM, the IC50 [19] was > 1000 nM and the IC50 [20] was > 1000 nM. For the same compound, the IC50 [21] was > 1000 nM, the IC50 [22] was > 1000 nM and the IC50 [23] was > 1000 nM. For the same compound, the IC50 (D(1A) dopamine receptor) was > 1000 nM, the IC50 (D(2) dopamine receptor) was > 1000 nM and the IC50 (D(3) dopamine receptor) was > 1000 nM. For the same compound, the IC50 (D(4) dopamine receptor) was > 1000 nM, the IC50 [24] was > 1000 nM and the IC50 [25] was > 1000 nM. For the same compound, the IC50 [26] was > 1000 nM, the IC50 [27] was > 1000 nM and the IC50 [28] was > 1000 nM. The IC50 [29] was > 1000 nM, the IC50 (Mu-type opioid receptor) was > 1000 nM and the IC50 [30] was > 1000 nM. For the same compound, the IC50 [31] was > 1000 nM.
With `CC(=O)Nc1cc(Cl)ccc1CCC(=O)N1CCN(Cc2ccc(F)cc2)C[C@H]1C` the IC50 [1] was 360 nM.
Work on `COc1cc(/C=C/C(=O)N2CCN(Cc3ccc(F)cc3)C[C@H]2C)c(NC(C)=O)cc1Cl` yielded a bioavailability [4] of 100%, a Cmax (Rattus norvegicus) of 396 nM and a half-life [5] of 4.1 h. It also gave an AUC [6] of 750 ng·h/mL.
`CC(=O)Nc1cc2ncccc2cc1/C=C/C(=O)N1C2CCC1CN(Cc1ccc(F)cc1)C2` showed an IC50 [1] of 150 nM and an IC50 [2] of 50 nM.
`CC(=O)Nc1cc(Cl)ccc1/C=C/C(=O)N1C[C@H]2C[C@@H]1CN2Cc1ccc(F)cc1` showed an IC50 [1] of 1700 nM.
With `CN(C)CC(=O)Nc1cc(Cl)ccc1/C=C/C(=O)N1C2CCC1CN(Cc1ccc(F)cc1)C2` the IC50 [1] was 30 nM, the IC50 [2] was 40 nM and the IC50 [3] was 9 nM. The bioavailability [4] was 77%, the Cmax (Rattus norvegicus) was 407 nM and the half-life [5] was 2.92 h. For the same compound, the AUC [6] was 1070 ng·h/mL.
With `CC(=O)Nc1cc2ccccc2cc1/C=C/C(=O)N1CCN(Cc2ccc(F)cc2)C[C@H]1C` the IC50 [1] was 80 nM, the IC50 [2] was 500 nM and the IC50 [3] was 13 nM.
`CC(=O)Nc1cc(Cl)ccc1/C=C/C(=O)N1CC2CCC(C1)N2Cc1ccc(F)cc1` showed an IC50 [1] of 300 nM.
`COc1cc(/C=C/C(=O)N2C3CCC2CN(Cc2ccc(F)cc2)C3)c(NC(C)=O)cc1Cl` gave an IC50 [1] of 7 nM, an IC50 [2] of 4 nM and a bioavailability [4] of 83%. It also gave a Cmax (Rattus norvegicus) of 80 nM, a half-life [5] of 5.1 h and an AUC [6] of 158 ng·h/mL.
In the case of `C[C@@H]1CN(Cc2ccc(F)cc2)CCN1C(=O)COc1ccc(Cl)cc1NC(N)=O.Cl` [BX 471], the bioavailability [4] is reported as 100%, the Cmax (Rattus norvegicus) is reported as 400 nM and the half-life [5] is reported as 1.9 h. For the same compound, the AUC [6] was 139 ng·h/mL.
`CC(=O)Nc1cc(Cl)ccc1/C=C/C(=O)N1C2CCC1CN(Cc1ccc(F)cc1)C2` showed an IC50 [1] of 200 nM.
With `COc1cc2c(cc1Cl)NC(=O)NC2CC(=O)N1CCN(Cc2ccc(F)cc2)C[C@H]1C` (stereo partly drawn) the IC50 [1] was 800 nM.
